Measurements from ChEMBL document CHEMBL1154100, “Tetrahydroisoquinolines as dopaminergic ligands: 1-Butyl-7-chloro-6-hydroxy-tetrahydroisoquinoline, a new compound with antidepressant-like activity in mice” (Bioorg Med Chem, 2009).
Each block holds one molecule with its values, some of them ahead of it. The source made the active and inactive calls. The calls are words filed in the database; no cut-off is given here.

How the values were obtained:
[1] = biological target: Sodium-dependent dopamine transporter (Rattus norvegicus) (UniProt P23977); assay: Inhibition of DAT in Wistar rat striatal synaptosomes at 100 uM by [3H]dopamine uptake assay; assay type: subcellular; settings: Brain
Chain of Sodium-dependent dopamine transporter (Rattus norvegicus) (P23977 whole entry): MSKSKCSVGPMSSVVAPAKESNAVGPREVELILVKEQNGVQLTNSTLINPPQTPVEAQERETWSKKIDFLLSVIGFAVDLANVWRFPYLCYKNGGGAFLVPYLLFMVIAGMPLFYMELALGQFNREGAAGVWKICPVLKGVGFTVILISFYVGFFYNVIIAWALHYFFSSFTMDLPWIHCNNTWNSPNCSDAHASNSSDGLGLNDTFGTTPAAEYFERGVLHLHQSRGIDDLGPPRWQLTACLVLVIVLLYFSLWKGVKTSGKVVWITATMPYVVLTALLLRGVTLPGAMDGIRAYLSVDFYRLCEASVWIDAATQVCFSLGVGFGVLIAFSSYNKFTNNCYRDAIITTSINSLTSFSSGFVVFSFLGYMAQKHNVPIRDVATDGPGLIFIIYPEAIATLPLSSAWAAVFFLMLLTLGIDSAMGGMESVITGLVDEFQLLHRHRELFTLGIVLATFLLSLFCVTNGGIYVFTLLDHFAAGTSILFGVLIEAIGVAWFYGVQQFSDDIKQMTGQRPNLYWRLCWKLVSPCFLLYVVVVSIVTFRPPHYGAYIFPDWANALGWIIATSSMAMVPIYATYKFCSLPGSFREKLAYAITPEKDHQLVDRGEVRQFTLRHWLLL
Procedure, shortened: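 Synaptosomes were prepared from female Wistar rat striatum at 0–4 °C. Tissue was homogenized in 0.32 M sucrose, spun twice at 1000g for 10 min, and the pooled supernatants were spun at 16,000g for 30 min. The pellet was taken up in Krebs medium (pH 7.6, with glucose). Samples were preincubated for 10 min at 37 °C with pargyline, then given 0.5 nM final [³H]dopamine for 10 min. Uptake was stopped by ice-cold dilution and rapid fiberglass filtration.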

D(2) dopamine receptor = D(2) dopamine receptor (Rattus norvegicus, UniProt P61169); assay: Displacement of [3H]raclopride from dopamine D2 receptor in Wistar rat striatal membrane by liquid scintillation counting; assay type: cell membranes, Striatum; settings: read-out: pKi (converted)
Chain of D(2) dopamine receptor (P61169 whole entry): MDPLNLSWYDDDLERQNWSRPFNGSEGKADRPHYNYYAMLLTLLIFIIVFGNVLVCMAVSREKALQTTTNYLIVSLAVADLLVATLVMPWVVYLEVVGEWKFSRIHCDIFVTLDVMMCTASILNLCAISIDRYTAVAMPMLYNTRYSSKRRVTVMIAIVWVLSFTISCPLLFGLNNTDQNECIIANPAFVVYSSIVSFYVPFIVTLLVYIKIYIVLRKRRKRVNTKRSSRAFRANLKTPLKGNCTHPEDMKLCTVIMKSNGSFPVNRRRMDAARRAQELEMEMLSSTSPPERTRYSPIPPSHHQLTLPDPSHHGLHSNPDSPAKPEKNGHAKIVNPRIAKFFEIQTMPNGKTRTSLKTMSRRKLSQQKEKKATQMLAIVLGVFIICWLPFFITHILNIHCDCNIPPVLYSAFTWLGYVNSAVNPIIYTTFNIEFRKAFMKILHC
Procedure, shortened: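 Striata from female Wistar rats (200–220 g) were homogenized in 50 mM Tris-HCl (pH 7.4) and centrifuged twice at 49,000g for 15 min at 4 °C. Membranes were resuspended in Tris buffer containing 120 mM NaCl, 2 mM CaCl₂, 5 mM KCl, 1 mM MgCl₂ and 0.1% ascorbic acid (pH 7.4). Samples were filtered, washed with cold buffer and counted by scintillation. Ki was derived using a [³H]raclopride KD of 1,25 nM, from 3–6 determinations run in duplicate.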

Rattus norvegicus = species: Rattus norvegicus; assay: Selectivity for Wistar rat dopamine D2 receptor over Wistar rat dopamine D1 receptor
D(1A) dopamine receptor = D(1A) dopamine receptor (Rattus norvegicus, UniProt P18901); assay: Displacement of [3H]SCH23390 from dopamine D1 receptor in Wistar rat striatal membrane by liquid scintillation counting; assay type: cell membranes, Striatum
Chain of D(1A) dopamine receptor (P18901 whole entry): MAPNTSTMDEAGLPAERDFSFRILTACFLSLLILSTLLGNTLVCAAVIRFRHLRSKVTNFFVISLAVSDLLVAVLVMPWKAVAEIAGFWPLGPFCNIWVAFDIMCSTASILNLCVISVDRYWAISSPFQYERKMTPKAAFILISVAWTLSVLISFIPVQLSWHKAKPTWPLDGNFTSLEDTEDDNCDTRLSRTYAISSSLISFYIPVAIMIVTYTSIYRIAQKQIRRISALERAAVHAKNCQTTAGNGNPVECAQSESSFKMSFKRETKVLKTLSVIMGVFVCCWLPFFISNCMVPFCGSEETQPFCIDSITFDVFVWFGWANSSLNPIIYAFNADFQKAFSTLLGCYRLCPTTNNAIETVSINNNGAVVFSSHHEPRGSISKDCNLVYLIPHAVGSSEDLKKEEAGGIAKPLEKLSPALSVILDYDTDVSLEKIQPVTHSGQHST
Procedure, shortened: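 Female Wistar rat striatum homogenized in 50 mM Tris-HCl pH 7.4, then washed twice at 49,000g. Membranes were resuspended in Tris-ions buffer (NaCl, CaCl2, KCl, MgCl2, 0.1% ascorbate). [3H]-SCH23390 displacement was read by filtration and scintillation counting. Ki was derived using KD 0.36 nM; 3–6 independent runs in duplicate, mean SEM.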

Mus musculus [2] = assay: Antidepressant-like activity in NMRI mouse assessed as reduction in immobility time at 0.01 mg/kg, ip by forced swimming test; assay type: functional, organism-based; design: dose 0.01 mg/kg
Procedure, shortened: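 Male NMRI mice, 10/group, not pre-tested; ip dosing in saline 30 min before test. Each mouse swam 6 min in a cylinder (12 cm diameter, 13 cm water, 23–24 °C). Immobility was scored over the last 4 min after a 2-min delay. Imipramine 16 mg/kg was the reference. Analysis by ANOVA with Fisher PLSD.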

Mus musculus [3] = assay: Antidepressant-like activity in NMRI mouse assessed as increase in locomotor activity at 5 mg/kg, ip after 6 mins by photoelectronic actimeter method; assay type: functional; settings: route intraperitoneal
Procedure, shortened: (§1)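 Naive male NMRI mice (25–30 g), n = 10/group; single ip injection (10 mL/kg, saline vehicle) 30 min before test, during the dark phase. Photoelectronic actimeter with two perpendicular infrared beams; beam crossings counted cumulatively at 6-min intervals over a 30-min session. Vs vehicle by ANOVA and Fisher PLSD; mean SD.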

Mus musculus [4] = assay: Antidepressant-like activity in NMRI mouse assessed as increase in locomotor activity at 25 mg/kg, ip after 12 mins by photoelectronic actimeter method; assay type: functional; settings: route intraperitoneal; procedure, shortened: as §1
Mus musculus [5] = assay: Antidepressant-like activity in NMRI mouse assessed as reduction in immobility time at 0.01 mg/kg, ip by forced swimming test in presence of D2 receptor antagonist haloperidol; assay type: functional, organism-based; design: dose 0.01 mg/kg
Procedure, shortened: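 Male NMRI mice, 10/group. Haloperidol 0.03 mg/kg sc was injected just before ip test compound, 30 min before a 6-min forced swim (water 23–24 °C, depth 13 cm). Immobility was measured during the final 4 min. Analysis by ANOVA with Fisher PLSD.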

Mus musculus [6] = assay: Antidepressant-like activity in NMRI mouse assessed as increase in locomotor activity at 0.2 mg/kg, ip after 18 mins by photoelectronic actimeter method; assay type: functional; settings: route intraperitoneal; procedure, shortened: as §1
Mus musculus [7] = assay: Antidepressant-like activity in NMRI mouse assessed as increase in locomotor activity at 1 mg/kg, ip after 18 mins by photoelectronic actimeter method; assay type: functional; settings: route intraperitoneal; procedure, shortened: as §1
Mus musculus [8] = assay: Antidepressant-like activity in NMRI mouse assessed as increase in locomotor activity at 0.04 mg/kg, ip after 24 mins by photoelectronic actimeter method; assay type: functional; settings: route intraperitoneal; procedure, shortened: as §1
Mus musculus [9] = assay: Antidepressant-like activity in NMRI mouse assessed as increase in locomotor activity at 0.2 mg/kg, ip by photoelectronic actimeter method in presence of D2 receptor antagonist haloperidol; assay type: functional, organism-based; design: dose 0.2 mg/kg
Procedure, shortened: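 Male NMRI mice, n = 10/group. Haloperidol 0.03 mg/kg sc given just before ip test compound (0.2 mg/kg) or saline, 30 min before testing. Spontaneous locomotion was counted as infrared beam crossings in a photoelectric actimeter over 30 min. Groups were compared by Fisher PLSD; mean SD.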

Mus musculus [10] = assay: Antidepressant-like activity in NMRI mouse assessed as increase in locomotor activity at 1 mg/kg, ip after 24 mins by photoelectronic actimeter method; assay type: functional; settings: route intraperitoneal; procedure, shortened: as §1
Mus musculus [11] = assay: Antidepressant-like activity in NMRI mouse assessed as increase in locomotor activity at 0.2 mg/kg, ip after 6 mins by photoelectronic actimeter method; assay type: functional; settings: route intraperitoneal; procedure, shortened: as §1
Mus musculus [12] = assay: Antidepressant-like activity in NMRI mouse assessed as increase in locomotor activity at 1 mg/kg, ip after 30 mins by photoelectronic actimeter method; assay type: functional; settings: route intraperitoneal; procedure, shortened: as §1
Mus musculus [13] = assay: Antidepressant-like activity in NMRI mouse assessed as increase in locomotor activity at 0.2 mg/kg, ip after 12 mins by photoelectronic actimeter method; assay type: functional; settings: route intraperitoneal; procedure, shortened: as §1
Mus musculus [14] = assay: Antidepressant-like activity in NMRI mouse assessed as increase in locomotor activity at 5 mg/kg, ip after 18 mins by photoelectronic actimeter method; assay type: functional; settings: route intraperitoneal; procedure, shortened: as §1
Mus musculus [15] = assay: Antidepressant-like activity in NMRI mouse assessed as increase in locomotor activity at 5 mg/kg, ip after 30 mins by photoelectronic actimeter method; assay type: functional; settings: route intraperitoneal; procedure, shortened: as §1
Mus musculus [16] = assay: Antidepressant-like activity in NMRI mouse assessed as increase in locomotor activity at 0.04 mg/kg, ip after 12 mins by photoelectronic actimeter method; assay type: functional; settings: route intraperitoneal; procedure, shortened: as §1
Mus musculus [17] = assay: Antidepressant-like activity in NMRI mouse assessed as increase in locomotor activity at 0.04 mg/kg, ip after 30 mins by photoelectronic actimeter method; assay type: functional; settings: route intraperitoneal; procedure, shortened: as §1
Mus musculus [18] = assay: Antidepressant-like activity in NMRI mouse assessed as increase in locomotor activity at 5 mg/kg, ip after 12 mins by photoelectronic actimeter method; assay type: functional; settings: route intraperitoneal; procedure, shortened: as §1
Mus musculus [19] = assay: Antidepressant-like activity in NMRI mouse assessed as increase in locomotor activity at 0.2 mg/kg, ip after 30 mins by photoelectronic actimeter method; assay type: functional; settings: route intraperitoneal; procedure, shortened: as §1
Mus musculus [20] = assay: Antidepressant-like activity in NMRI mouse assessed as increase in locomotor activity at 0.01 mg/kg, ip after 18 mins by photoelectronic actimeter method; assay type: functional; settings: route intraperitoneal; procedure, shortened: as §1
Mus musculus [21] = assay: Antidepressant-like activity in NMRI mouse assessed as increase in locomotor activity at 25 mg/kg, ip after 6 mins by photoelectronic actimeter method; assay type: functional; settings: route intraperitoneal; procedure, shortened: as §1
Mus musculus [22] = assay: Antidepressant-like activity in NMRI mouse assessed as increase in locomotor activity at 0.01 mg/kg, ip after 24 mins by photoelectronic actimeter method; assay type: functional; settings: route intraperitoneal; procedure, shortened: as §1
Mus musculus [23] = assay: Antidepressant-like activity in NMRI mouse assessed as increase in locomotor activity at 1 mg/kg, ip after 6 mins by photoelectronic actimeter method; assay type: functional; settings: route intraperitoneal; procedure, shortened: as §1
Mus musculus [24] = assay: Antidepressant-like activity in NMRI mouse assessed as increase in locomotor activity at 25 mg/kg, ip after 18 mins by photoelectronic actimeter method; assay type: functional; settings: route intraperitoneal; procedure, shortened: as §1
Mus musculus [25] = assay: Antidepressant-like activity in NMRI mouse assessed as increase in locomotor activity at 25 mg/kg, ip after 24 mins by photoelectronic actimeter method; assay type: functional; settings: route intraperitoneal; procedure, shortened: as §1
Mus musculus [26] = assay: Antidepressant-like activity in NMRI mouse assessed as increase in locomotor activity at 0.2 mg/kg, ip after 24 mins by photoelectronic actimeter method; assay type: functional; settings: route intraperitoneal; procedure, shortened: as §1
Mus musculus [27] = assay: Antidepressant-like activity in NMRI mouse assessed as increase in locomotor activity at 0.04 mg/kg, ip after 18 mins by photoelectronic actimeter method; assay type: functional; settings: route intraperitoneal; procedure, shortened: as §1
Mus musculus [28] = assay: Antidepressant-like activity in NMRI mouse assessed as increase in locomotor activity at 0.04 mg/kg, ip after 6 mins by photoelectronic actimeter method; assay type: functional; settings: route intraperitoneal; procedure, shortened: as §1
Mus musculus [29] = assay: Antidepressant-like activity in NMRI mouse assessed as increase in locomotor activity at 0.01 mg/kg, ip after 30 mins by photoelectronic actimeter method; assay type: functional; settings: route intraperitoneal; procedure, shortened: as §1
Mus musculus [30] = assay: Antidepressant-like activity in NMRI mouse assessed as increase in locomotor activity at 1 mg/kg, ip after 12 mins by photoelectronic actimeter method; assay type: functional; settings: route intraperitoneal; procedure, shortened: as §1
Mus musculus [31] = assay: Antidepressant-like activity in NMRI mouse assessed as increase in locomotor activity at 5 mg/kg, ip after 24 mins by photoelectronic actimeter method; assay type: functional; settings: route intraperitoneal; procedure, shortened: as §1
Mus musculus [32] = assay: Antidepressant-like activity in NMRI mouse assessed as increase in locomotor activity at 0.01 mg/kg, ip after 6 mins by photoelectronic actimeter method; assay type: functional; settings: route intraperitoneal; procedure, shortened: as §1
Mus musculus [33] = assay: Antidepressant-like activity in NMRI mouse assessed as increase in locomotor activity at 0.01 mg/kg, ip after 12 mins by photoelectronic actimeter method; assay type: functional; settings: route intraperitoneal; procedure, shortened: as §1
Mus musculus [34] = assay: Antidepressant-like activity in NMRI mouse assessed as increase in locomotor activity at 25 mg/kg, ip after 30 mins by photoelectronic actimeter method; assay type: functional; settings: route intraperitoneal; procedure, shortened: as §1

Compound: CCCCC1c2cc(O)c(Cl)cc2CCN1C (centres undefined)
Activity [1]: inactive
Ki (D(2) dopamine receptor): 395 nM
fold change (FC) (Rattus norvegicus): 2.3
Ki (D(1A) dopamine receptor): 1140 nM

Activity [1]: inactive
Ki (D(2) dopamine receptor): 207 nM
fold change (FC) (Rattus norvegicus): 0.6
Ki (D(1A) dopamine receptor): 111 nM
Compound: CN1CCc2cc(Cl)c(O)cc2C1Cc1ccccc1 (centres undefined)

Compound: CCCCC1NCCc2cc(O)c(Cl)cc21 (centres undefined)
Activity (Mus musculus [2]): Active
Activity (Mus musculus [3]): 153
Activity (Mus musculus [4]): 260
Activity (Mus musculus [5]): inactive
Activity (Mus musculus [6]): 219
Activity (Mus musculus [7]): 257
Activity (Mus musculus [8]): 185
Activity (Mus musculus [9]): inactive
Activity (Mus musculus [10]): 307
Activity (Mus musculus [11]): 115
Activity (Mus musculus [12]): 340
Activity (Mus musculus [13]): 186
Activity (Mus musculus [14]): 345
Activity (Mus musculus [15]): 464
Activity (Mus musculus [16]): 142
Activity (Mus musculus [17]): 200
Activity (Mus musculus [18]): 276
Activity (Mus musculus [19]): 277
Activity [1]: inactive
Activity (Mus musculus [20]): 133
Activity (Mus musculus [21]): 170
Activity (Mus musculus [22]): 147
Activity (Mus musculus [23]): 122
Activity (Mus musculus [24]): 319
Activity (Mus musculus [25]): 367
Activity (Mus musculus [26]): 255
Activity (Mus musculus [27]): 170
Activity (Mus musculus [28]): 102
Activity (Mus musculus [29]): 153
Activity (Mus musculus [30]): 200
Ki (D(2) dopamine receptor): 60.3 nM
Activity (Mus musculus [31]): 411
fold change (FC) (Rattus norvegicus): 49
Ki (D(1A) dopamine receptor): 3230 nM
Activity (Mus musculus [32]): 72
Activity (Mus musculus [33]): 105
Activity (Mus musculus [34]): 426

Activity [1]: inactive
Ki (D(2) dopamine receptor): 1530 nM
fold change (FC) (Rattus norvegicus): 0.8
Ki (D(1A) dopamine receptor): 1640 nM
Compound: COc1cc2c(cc1Cl)CCN(C)C2Cc1ccccc1 (centres undefined)
